Experimental data pooled from the literature.
Lines come from different studies, so protocols differ.
HTR1A: 5-hydroxytryptamine receptor 1A (HTR1A, Homo sapiens, UniProt P08908)
Fibroblast growth factor 14: Fibroblast growth factor 14 (Homo sapiens, UniProt Q92915)

| SMILES | target | assay | setting | measurement | result |
| --- | --- | --- | --- | --- | --- |
| Cc1cc(F)cc2c(CCC(=O)N[C@@H]3C(=O)NC[C@H]3O)c(-c3ccc(F)cc3)[nH]c12 | HTR1A | cell-free assay | 10 µM | inhibition | -8% |
| COc1ccc2oc(-c3ccc4nc(N)oc4c3)c/c(=N\c3ccccc3NC(=O)CCN)c2c1 | Serine/threonine-protein kinase BRSK2 (BRSK2, Homo sapiens, UniProt Q8IWQ3) | binding | 1 µM | remaining binding | 85% |
| CCCCC(=O)Nc1ccc(-c2ccc3ncn(CCC)c(=O)c3c2)cn1 | cAMP-dependent protein kinase catalytic subunit beta (PRKACB, Homo sapiens, UniProt P22694) | binding, competition with immobilised ligand | 0.5 µM | remaining binding | 87% |
| O=C(CN(Cc1ccccc1)S(=O)(=O)c1ccc(F)cc1)Nc1cccc(Cl)c1Cl | Fibroblast growth factor 14 | thermal stability | 25 µM | ΔTm | 1 °C |
| CC(=O)ON=C1C=CC(=C(C#N)c2ccccc2)C=C1 | Casein kinase I isoform epsilon (CSNK1E, Homo sapiens, UniProt P49674) | enzyme activity, inhibitor, ADP detection | 2 µM | activity vs control | 77% |
| Cc1cccc(NC(=O)Cn2cc(CO)c3ccccc32)c1 | Fibroblast growth factor 14 | binding, SPR |  | koff | 0.013 s⁻¹ |
| NC/C(=C\F)COc1cccc(Cn2c(=S)[nH]c(=O)c3[nH]cnc32)c1 | HTR1A | ligand displacement, radioligand | 10 µM | inhibition | < 50% |
| CCN1/C(=C/C(C)=O)Sc2ccc(F)cc21 | Nociceptin receptor (OPRL1, Homo sapiens, UniProt P41146) | ligand displacement, radioligand | 10 µM | inhibition | 0.04% |
| CN(C)CCOC(=O)COc1ccc(Cl)cc1 | HTR1A | ligand displacement, radioligand | 1 µM, cell membranes | inhibition | -5.33% |
| C[C@]1(O)CCCN(c2nc(Nc3ccc(S(=O)(=O)N[C@H]4CC[C@H](CN5CCN(c6ccc(C7CCC(=O)NC7=O)cc6F)CC5)CC4)cc3Cl)ncc2C(F)(F)F)C1 (stereo partly drawn) | Leucine-rich repeat serine/threonine-protein kinase 2 (LRRK2, Homo sapiens, UniProt Q5S007, G2019S) | binding, competition with immobilised ligand | 1 µM | remaining binding | 12% |
| O=c1cc(-c2ccc([N+](=O)[O-])cc2)[nH]c2c(-c3ccc(Cl)cc3)c(Cc3ccccc3)nn12 | Fibroblast growth factor 14 | binding, SPR |  | koff | 0.00101 s⁻¹ |
| C1=C/COCc2cc(ccc2OCCN2CCCC2)Nc2nccc(n2)-c2cccc(c2)COC/1 | Death-associated protein kinase 3 (DAPK3, Homo sapiens, UniProt O43293) | binding | 0.1 µM | remaining binding | 53% |
